The values that follow come from ChEMBL document CHEMBL4007450, “Development of 1,2,4-Oxadiazoles as Potent and Selective Inhibitors of the Human Deacetylase Sirtuin 2: Structure-Activity Relationship, X-ray Crystal Structure, and Anticancer Activity” (J Med Chem, 2017).

By IC50 is commonly meant the midpoint of a concentration-inhibition curve.

The source made the active and inactive calls. The rule behind the calls is not given here.

The subject of one test is U-937. In words: Effect on cell cycle arrest in human U937 cells at 25 uM after 48 hrs by propidium iodide staining-based FACS analysis. Format: functional. For orientation: Flow cytometry measures light scatter and fluorescence of single cells or particles in a stream.
Test [1] has as its target T1, NAD-dependent protein deacetylase sirtuin-2 (Homo sapiens) (UniProt Q8IXJ6).
T1 sequence (whole entry): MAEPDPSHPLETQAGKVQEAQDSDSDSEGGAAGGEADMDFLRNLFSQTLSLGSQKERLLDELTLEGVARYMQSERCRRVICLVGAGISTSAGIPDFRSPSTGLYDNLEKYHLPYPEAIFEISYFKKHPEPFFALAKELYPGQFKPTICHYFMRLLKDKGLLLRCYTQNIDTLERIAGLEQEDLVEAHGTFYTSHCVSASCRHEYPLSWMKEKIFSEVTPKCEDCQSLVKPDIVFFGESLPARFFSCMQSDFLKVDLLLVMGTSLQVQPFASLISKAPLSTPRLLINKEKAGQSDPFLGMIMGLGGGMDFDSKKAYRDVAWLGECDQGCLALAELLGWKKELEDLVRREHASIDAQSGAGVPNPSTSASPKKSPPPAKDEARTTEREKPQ
Briefly: Inhibition of human N-terminal His6-SUMO-tagged SIRT2 catalytic domain (43 to 356 residues) deacetylase activity expressed in Escherichia coli using alpha-tubulin-acetylLys40 peptide as substrate at 100 uM after 45 mins in presence of NAD+ by pNCA/GDH-based microplate spectrophotometric analysis. The essentials:
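Continuous coupled assay: Sirt2 product nicotinamide is converted by pNCA/GDH, and NADPH oxidation is read at 340 nm. Compounds were tested at 10 and 100 μM. Background was taken without peptide or NAD+.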

The target of test [2] is T2, NAD-dependent protein deacetylase sirtuin-2 (Homo sapiens, UniProt Q8IXJ6).
T2 sequence (Q8IXJ6 whole entry): T1 sequence (whole entry)

Regarding `Clc1ccc(-c2noc(CN3CCOCC3)n2)cc1`, the result with U-937 was inactive. Besides, in test [1], the inhibition result was “Active”.
The matching figures for `Cc1ccc(-c2noc(CCCBr)n2)cc1`: “inactive” and “Active”.
For the compound `Clc1cccc(-c2noc(CCCBr)n2)c1`, in the test with U-937, the result was inactive.
As to `Clc1ccc(-c2noc(CN3CCCC3)n2)cc1`, in the test on U-937, the outcome was inactive. The inhibition result in test [1] was “Active”.
Consider `NC(=O)c1nc(-c2ccc(Br)cc2)no1`, for which the outcome with U-937 was inactive.
As to `CCN(CC)Cc1nc(-c2ccc([N+](=O)[O-])cc2)no1`, in the test on U-937, the result was inactive. In test [1], the inhibition entry was “inactive”.
In the case of `O=[N+]([O-])c1ccc(-c2noc(CN3CCCC3)n2)cc1`, the outcome in the test on U-937 was inactive. Also, the inhibition entry in test [1] is “inactive”.
Turning to `Clc1cccc(-c2noc(CN3CCCCC3)n2)c1`, the outcome in the test with U-937 was inactive.
Still for that read-out and setting: then `BrCCCc1nc(-c2cccc(Br)c2)no1`, with “inactive”.
`CN1CCN(Cc2nc(-c3ccc(Cl)cc3)no2)CC1`: in the test with U-937, the outcome was inactive. Besides, the inhibition result in test [1] was “Active”.
As to `BrCCCCc1nc(-c2ccc(Br)cc2)no1`, the result in the test on U-937 was inactive. In addition, it took 2.6 µM to reach half-maximal inhibition in test [2] (IC50).
Turning to `COC(=O)c1nc(-c2ccc(Br)cc2)no1`, in the test with U-937, the outcome was inactive.
On to `Clc1ccc(-c2noc(CN3CCCCCC3)n2)cc1`, for which the result in the test on U-937 was inactive. Also, in test [1], the inhibition result is “Active”.
With `OCC1CCN(Cc2nc(-c3ccc(Cl)cc3)no2)CC1`, the result with U-937 was inactive. Further, the inhibition entry in test [1] is “Active”.
`Clc1ccc(-c2noc(CN3CCCCC3)n2)cc1`: in the test on U-937, the outcome was inactive. Moreover, in test [1], the inhibition result is “Active”.
As to `Clc1ccc(-c2noc(CNC3CCCCC3)n2)cc1`, the outcome in the test on U-937 was inactive. The inhibition result in test [1] is “Active”.
With `Clc1ccc(-c2noc(CCCN3CCCCC3)n2)cc1`, the outcome in the test on U-937 was inactive. For the same compound, in test [1], the inhibition entry was “inactive”.
`Clc1ccccc1-c1noc(CN2CCCCC2)n1`: the outcome in the test on U-937 was inactive.
On to `CN(C)Cc1nc(-c2ccc([N+](=O)[O-])cc2)no1`, for which the result in the test with U-937 was inactive. Further, the inhibition result in test [1] is “inactive”.
Regarding `c1ccc(-c2noc(CN3CCCCC3)n2)cc1`, in the test on U-937, the result was inactive.
Still for that read-out and setting: as for `BrCCCc1nc(-c2ccccc2)no1`, the entry is “inactive”.
For the compound `FC(F)(F)c1ccc(-c2noc(CCCBr)n2)cc1`, the result in the test with U-937 was inactive. In addition, the IC50 in test [2] turned out to be 3.9 µM.
Compound `CC(=O)OCCCc1nc(-c2ccc(Cl)cc2)no1` yielded an IC50 in test [2] of 21.2 µM.
In the case of `OCCN1CCN(CCCc2nc(-c3ccccc3)no2)CC1`, in the test on U-937, the result was inactive. Besides, the inhibition result in test [1] is “inactive”.
Take `FC(F)(F)c1nc(-c2ccc(Br)cc2)no1`: the result in the test on U-937 was inactive.
Regarding `Clc1ccc(-c2noc(CN3CCSCC3)n2)cc1`, the outcome in the test with U-937 was inactive. Further, the inhibition result in test [1] was “Active”.
Regarding `Cc1nc(-c2ccc(Cl)cc2)no1`, the outcome in the test with U-937 was inactive.
For `Clc1ccc(-c2noc(CN3CCN(c4ccccc4)CC3)n2)cc1`, the outcome with U-937 was inactive. For the same compound, the inhibition result in test [1] was “Active”.
For `OCCCc1nc(-c2ccc(Cl)cc2)no1`, in test [2], the 50% inhibitory concentration (IC50) is 41.2 µM.
Take `c1cncc(-c2noc(CN3CCCCC3)n2)c1`: the outcome in the test with U-937 was inactive.
Consider `CN(C)Cc1nc(-c2ccc(Cl)cc2)no1`, for which the result in the test with U-937 was inactive.
`O=[N+]([O-])c1ccc(-c2noc(CCCBr)n2)cc1`: in the test with U-937, the outcome was inactive. Moreover, the inhibition result in test [1] was “Active”. In test [2], the half-inhibitory concentration (IC50) is 6.6 µM.
